# From ChEMBL document CHEMBL1123418, “N-imidazolylchroman-4-ones, N-imidazolyl-1-tetralones, and their alcohols as hypolipemic agents raising high-density lipoproteins” (1986)
# Tests used:
# Rattus norvegicus [1] = test: Percent increase in liver weight in rats when a 50 mg/Kg dose was administered; assay type: functional
# [2] = Percent change in high density lipoprotein cholesterol
# Rattus norvegicus [3] = test: Percent change in triglyceride concentration in serum from normocholesterolemic rats at dose 100 mg/kg (po)
# Rattus norvegicus [4] = test: Percent change in total cholesterol concentration in serum from normocholesterolemic rats at dose 100 mg/kg (po)
# Rattus norvegicus [5] = test: Percent change in low density lipoproteins cholesterol concentration in serum from normocholesterolemic rats at dose 100 mg/kg (po)
# Rattus norvegicus [6] = test: Percent change in high density lipoproteins cholesterol concentration in serum from normocholesterolemic rats at dose 100 mg/kg (po)
# Rattus norvegicus [7] = test: Percent increase in liver weight in rats when administered perorally; assay type: functional
# Rattus norvegicus [8] = test: Compound was tested for Enzyme induction effect in male rats treated for 5 days at dose 50 mg/kg aminopyrine N-demethylase activity(per g) of liver; assay type: functional
# Procedure, shortened: (§1)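 Male OFA-ICO SD rats were dosed orally for 5 days, with test compounds at 50 mg/kg/day and sodium phenobarbital at 75 mg/kg/day. Liver was homogenized in 1.15% KCl-0.01 M phosphate, pH 7.5. Microsomes were spun from the 9000g supernatant at 105000g and assayed for protein, cytochrome P-450, aniline p-hydroxylation (µmol p-aminophenol/20 min) and aminopyrine N-demethylation (µmol HCHO/5 min). Liver/body weight was also recorded. Mean ± SEM of four rats; Dunnett's test.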
# Rattus norvegicus [9] = test: Compound was tested for Enzyme induction effect in male rats treated for 5 days at dose 50 mg/kg aniline p-hydroxylase activity(per g) of liver; assay type: functional; procedure, shortened: as §1
# Rattus norvegicus [10] = test: Compound was tested for Enzyme induction effect in male rats treated for 5 days at dose 50 mg/kg concentration of cytochrome […]( mmol/mg) in protein; assay type: functional; procedure, shortened: as §1
# Rattus norvegicus [11] = test: Percent change in total cholesterol concentration in serum from hypercholesterolemic rats at dose 50 mg/kg (po); assay type: functional
# Rattus norvegicus [12] = test: Compound was tested for Enzyme induction effect in male rats treated for 5 days at dose 50 mg/kg concentration of microsomal proteins(mg/g) in liver; assay type: functional, organism-based; parameters: dose 50 mg/kg; procedure, shortened: as §1
# Rattus norvegicus [13] = test: Percent change in high density lipoproteins cholesterol concentration in serum from hypercholesterolemic rats at dose 50 mg/kg (po); assay type: functional
# Procedure, shortened: (§2)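 Rats were fed 1.5% cholesterol/0.5% cholic acid diet for 7 days, with compounds given by gavage over the last 4 days as a 0.5% Methocel suspension (0.5 mL/100 g). Rats were fasted overnight, killed on day 8 and bled under light CO₂ anesthesia. HDL was isolated by heparin-MnCl₂ precipitation (8000 rpm, 15 min, 4 °C). Total and HDL cholesterol were measured enzymatically-colorimetrically; % change vs control.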
# Rattus norvegicus [14] = species on record: Rattus norvegicus; test: Compound was tested in vitro for inhibition of Cholesterol biosynthesis in rat liver slices, % inhibition of [14C]acetate incorporation in neutral lipids at 5 e10-5 concentration; assay type: functional
# Procedure, shortened: (§3)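 Liver slices (250 mg) from fed male rats were incubated in Krebs-Ringer bicarbonate, pH 7.4, with 4 mM [2-¹⁴C]acetate under 95% O₂-5% CO₂. Compounds were tested at a final 2 × 10⁻⁴ M, or 5 × 10⁻⁵ M for one compound. ¹⁴C incorporation into cholesterol and into petroleum-ether-soluble nonsaponifiable neutral lipids gave % inhibition; mean of four determinations.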
# Rattus norvegicus [15] = species on record: Rattus norvegicus; test: Compound was tested in vitro for inhibition of Cholesterol biosynthesis in rat liver slices, % inhibition of [14C]acetate incorporation in cholesterol at 5 e10-5 concentration; assay type: functional; procedure, shortened: as §3
# [16] = Compound was tested for Enzyme induction effect in male rats treated for 5 days at dose 50 mg/kg ratio of % liver weight to % body weight; assay type: functional; procedure, shortened: as §1
# Rattus norvegicus [17] = test: Percent change in total cholesterol concentration in serum from hypercholesterolemic rats at dose 42.5 mg/kg (po); assay type: functional
# Rattus norvegicus [18] = test: Percent change in high density lipoproteins cholesterol concentration in serum from hypercholesterolemic rats at dose 42.5 mg/kg (po); assay type: functional; procedure, shortened: as §2
# Rattus norvegicus [19] = test: Compound was tested for Enzyme induction effect in male rats treated for 5 days at dose 50 mg/kg aminopyrine N-demethylase activity (per g) of liver; assay type: functional; procedure, shortened: as §1
# Rattus norvegicus [20] = test: Compound was tested for Enzyme induction effect in male rats treated for 5 days at dose 50 mg/kg concentration of cytochrome […]( mmol/mg) of protein; assay type: functional; procedure, shortened: as §1
# Rattus norvegicus [21] = test: Compound was tested for Hepatic peroxisomal proliferation effect in male rats treated for 7 days at dose 50 mg/kg carnitine acetyl transferase activity(per mg) of protein; assay type: functional
# Procedure, shortened: (§4)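 Male OFA-ICO SD rats received oral doses of 50 mg/kg/day for 1 week. Liver was homogenized in 0.25 M sucrose-0.01 M phosphate-0.1% ethanol, pH 7, then diluted in incubation buffer with 0.1% Triton X-100 and centrifuged. Supernatants were assayed for catalase (K, sec⁻¹), carnitine acetyltransferase (nmol CoASH/min) and cyanide-insensitive palmitoyl-CoA oxidation (nmol NAD⁺ reduced/min). Mean ± SEM of three rats; Dunnett's test.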
# Rattus norvegicus [22] = test: Compound was tested for Hepatic peroxisomal proliferation effect in male rats treated for 7 days at dose 50 mg/kg catalase activity (per mg) of protein; assay type: functional; procedure, shortened: as §4
# Rattus norvegicus [23] = test: Compound was tested for Hepatic peroxisomal proliferation effect in male rats treated for 7 days at dose 50 mg/kg palmitoyl-CoA oxidation activity(per mg) of protein; assay type: functional; procedure, shortened: as §4
# Rattus norvegicus [24] = test: Compound was tested for Enzyme induction effect in male rats treated for 5 days at dose 50 mg/kg concentration of microsomal proteins (mg/g) of liver; assay type: functional, organism-based; parameters: dose 50 mg/kg; procedure, shortened: as §1
# Rattus norvegicus [25] = test: Compound was tested for Hepatic peroxisomal proliferation effect in male rats treated for 7 days at dose 50 mg/kg concentration of hepatic proteins(mg/g) in liver; assay type: functional, organism-based; parameters: dose 50 mg/kg
# Rattus norvegicus [26] = species on record: Rattus norvegicus; test: Compound was tested in vitro for inhibition of Cholesterol biosynthesis in rat liver slices, % inhibition of [14C]acetate incorporation in neutral lipids at 2 e10-4 concentration; assay type: functional; procedure, shortened: as §3
# Rattus norvegicus [27] = species on record: Rattus norvegicus; test: Compound was tested in vitro for inhibition of Cholesterol biosynthesis in rat liver slices, % inhibition of [14C]-acetate incorporation in cholesterol at 2 e10-4 concentration; assay type: functional; procedure, shortened: as §3
# [28] = Compound was tested for Enzyme induction effect in male rats treated for 5 days at dose 50 mg/kg; ratio of % liver weight to % body weight; assay type: functional; procedure, shortened: as §1
# [29] = Compound was tested for Hepatic peroxisomal proliferation effect in male rats treated for 7 days at dose 50 mg/kg ratio of % liver weight to % body weight; assay type: functional
# Rattus norvegicus [30] = test: Percent change in triglyceride concentration in serum from normocholesterolemic rats at dose 50 mg/kg (po)
# Rattus norvegicus [31] = test: Percent change in low density lipoproteins cholesterol concentration in serum from normocholesterolemic rats at dose 50 mg/kg (po)
# Rattus norvegicus [32] = test: Percent change in total cholesterol concentration in serum from hypercholesterolemic rats at dose 30 mg/kg (po); assay type: functional; procedure, shortened: as §2
# Rattus norvegicus [33] = test: Percent change in high density lipoproteins cholesterol concentration in serum from hypercholesterolemic rats at dose 30 mg/kg (po); assay type: functional; procedure, shortened: as §2
# Rattus norvegicus [34] = test: Percent change in total cholesterol concentration in serum from hypercholesterolemic rats at dose 25 mg/kg (po); assay type: functional; procedure, shortened: as §2
# Rattus norvegicus [35] = test: Percent change in high density lipoproteins cholesterol concentration in serum from hypercholesterolemic rats at dose 25 mg/kg (po); assay type: functional; procedure, shortened: as §2
# Rattus norvegicus [36] = test: Compound was tested for its activity in diet-induced Hypercholesterolemic rats at dose 50 mg/kg after peroral administration carnitine acetyl transferase activity(per mg) of protein; assay type: functional; conditions: route oral
# Rattus norvegicus [37] = test: Compound was tested for its activity in diet-induced Hypercholesterolemic rats at dose 50 mg/kg after peroral administration palmitoyl-CoA oxidation activity(per mg) of protein; assay type: functional; conditions: route oral
# Rattus norvegicus [38] = test: Compound was tested for Hepatic peroxisomal proliferation effect in male rats treated for 7 days at dose 50 mg/kg protein; assay type: functional
# Rattus norvegicus [39] = test: Percent change in total cholesterol concentration in serum from hypercholesterolemic rats at dose 37 mg/kg (po); assay type: functional
# Rattus norvegicus [40] = test: Percent change in high density lipoproteins cholesterol concentration in serum from hypercholesterolemic rats at dose 37 mg/kg (po); assay type: functional; procedure, shortened: as §2
# Rattus norvegicus [41] = test: Percent change in total cholesterol concentration in serum from hypercholesterolemic rats at dose 40 mg/kg (po); assay type: functional
# Rattus norvegicus [42] = test: Percent change in high density lipoproteins cholesterol concentration in serum from hypercholesterolemic rats at dose 40 mg/kg (po); assay type: functional; procedure, shortened: as §2
# Rattus norvegicus [43] = species on record: Rattus norvegicus; test: Compound was tested in vitro for inhibition of Cholesterol biosynthesis in rat liver slices, % inhibition of [14C]acetate incorporation in cholesterol; assay type: functional; procedure, shortened: as §3
# Rattus norvegicus [44] = species on record: Rattus norvegicus; test: Compound was tested in vitro for inhibition of Cholesterol biosynthesis in rat liver slices, % inhibition of [14C]acetate incorporation in neutral lipids; assay type: functional; procedure, shortened: as §3
# Rattus norvegicus [45] = test: Percent change in high density lipoproteins cholesterol concentration in serum from hypercholesterolemic rats at dose 10 mg/kg (po); assay type: functional; procedure, shortened: as §2
# Rattus norvegicus [46] = test: Percent change in total cholesterol concentration in serum from hypercholesterolemic rats at dose 10 mg/kg (po); assay type: functional; procedure, shortened: as §2
# Rattus norvegicus [47] = test: Percent change in total cholesterol concentration in serum from hypercholesterolemic rats at dose 21 mg/kg (po); assay type: functional; procedure, shortened: as §2
# Rattus norvegicus [48] = test: Percent change in high density lipoproteins cholesterol concentration in serum from hypercholesterolemic rats at dose 21 mg/kg (po); assay type: functional; procedure, shortened: as §2
# Rattus norvegicus [49] = test: Percent change in triglyceride concentration in serum from normocholesterolemic rats at dose 200 mg/kg (po)
# Rattus norvegicus [50] = test: Percent change in total cholesterol concentration in serum from normocholesterolemic rats at dose 200 mg/kg (po)
# Rattus norvegicus [51] = test: Percent change in low density lipoproteins cholesterol concentration in serum from normocholesterolemic rats at dose 200 mg/kg (po)
# Rattus norvegicus [52] = test: Percent change in high density lipoproteins cholesterol concentration in serum from normocholesterolemic rats at dose 200 mg/kg (po)
smiles,measurement,setting,value
CC(C)OC(=O)C(C)(C)Oc1ccc(C(=O)c2ccc(Cl)cc2)cc1 [FENOFIBRATE],Change,Rattus norvegicus [1],38%
same,Percent change in HDL cholesterol,[2],7
same,Change,Rattus norvegicus [3],-50%
same,Change,Rattus norvegicus [4],-28%
same,Change,Rattus norvegicus [5],-31%
same,Change,Rattus norvegicus [6],-27%
O=C1c2ccc(O)c(Br)c2CCC1n1ccnc1 (centres undefined),Change,Rattus norvegicus [7],13%
same,Activity,Rattus norvegicus [8],1.69
same,Activity,Rattus norvegicus [9],0.67
same,Activity,Rattus norvegicus [10],0.98
same,Change,Rattus norvegicus [11],-44%
same,Concentration,Rattus norvegicus [12],28
same,Change,Rattus norvegicus [13],109%
same,Inhibition,Rattus norvegicus [14],0%
same,Inhibition,Rattus norvegicus [15],0%
same,Ratio,[16],3.24%
CC1Oc2ccc(C(=O)O)cc2C(=O)C1n1ccnc1 (centres undefined),Change,Rattus norvegicus [7],3%
same,Change,Rattus norvegicus [17],-12%
same,Change,Rattus norvegicus [18],-18%
O=C1c2cc(Cl)ccc2OCC1n1ccnc1 (centres undefined),Change,Rattus norvegicus [1],34%
same,Change,Rattus norvegicus [7],28%
same,Activity,Rattus norvegicus [19],2.98
same,Activity,Rattus norvegicus [9],0.93
same,Activity,Rattus norvegicus [20],2.46
same,Activity,Rattus norvegicus [21],2.9
same,Activity,Rattus norvegicus [22],42.1
same,Activity,Rattus norvegicus [23],4.1
same,Concentration,Rattus norvegicus [24],42.5
same,Concentration,Rattus norvegicus [25],216
same,Inhibition,Rattus norvegicus [26],0%
same,Inhibition,Rattus norvegicus [27],0%
same,Ratio,[28],4.4%
same,Ratio,[29],4.36%
same,Percent change in HDL cholesterol,[2],153
same,Change,Rattus norvegicus [30],-46%
same,Change,Rattus norvegicus [31],-53%
O=C1c2ccc(Br)cc2CCC1n1ccnc1 (centres undefined),Change,Rattus norvegicus [7],31%
same,Change,Rattus norvegicus [32],-84%
same,Change,Rattus norvegicus [33],228%
CCCc1cc2c(cc1O)OC(C)C(n1ccnc1)C2=O (centres undefined),Change,Rattus norvegicus [7],8%
same,Change,Rattus norvegicus [34],-15%
same,Change,Rattus norvegicus [35],28%
CCC1(c2ccccc2)C(=O)NC(=O)NC1=O [PHENOBARBITAL],Activity,Rattus norvegicus [36],4.2
same,Activity,Rattus norvegicus [37],1.15
same,Activity,Rattus norvegicus [38],1.92
same,Concentration,Rattus norvegicus [25],40.6
same,Ratio,[29],4.32%
CN(C)c1ccc2c(c1)C(=O)C(n1ccnc1)CC2 (centres undefined),Change,Rattus norvegicus [7],11%
same,Change,Rattus norvegicus [39],-37%
same,Change,Rattus norvegicus [40],69%
same,Inhibition,Rattus norvegicus [26],0%
same,Inhibition,Rattus norvegicus [27],55%
O=C(O)c1cccc2c1C(=O)C(n1ccnc1)CC2 (centres undefined),Change,Rattus norvegicus [7],-4%
same,Change,Rattus norvegicus [41],-19%
same,Change,Rattus norvegicus [42],-9%
CCCCCCCCCCCCn1ccnc1,Inhibition,Rattus norvegicus [43],66%
same,Inhibition,Rattus norvegicus [44],14%
COc1ccc2c(c1)CCC(n1ccnc1)C2=O (centres undefined),Change,Rattus norvegicus [7],0%
same,Change,Rattus norvegicus [45],34%
same,Change,Rattus norvegicus [46],-37%
CC1Oc2cc(O)c(Br)cc2C(=O)C1n1ccnc1 (centres undefined),Change,Rattus norvegicus [7],1%
same,Change,Rattus norvegicus [47],-10%
same,Change,Rattus norvegicus [48],2%
CCOC(=O)C(C)(C)Oc1ccc(Cl)cc1 [CLOFIBRATE],Change,Rattus norvegicus [1],25%
same,Percent change in HDL cholesterol,[2],13
same,Change,Rattus norvegicus [49],-52%
same,Change,Rattus norvegicus [50],-35%
same,Change,Rattus norvegicus [51],-40%
same,Change,Rattus norvegicus [52],-32%
